The values below come from PubChem BioAssay.

Test [1] can be described thus: Her2 expression decrease, cell viability multiplex – SKBR3 breast tumor cells, AlphaScreen, ATP viability, primary screen (AID 461;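 active = Her2 level under about 52% in both replicate screens, with viability over 70% of control, limit read from the data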;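 as to Her2 level: lower value means less Her2 protein in the cells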;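 as to viability: percent of carrier control wells set as 100% viability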). Conditions: SKBR3 Her2 protein level, 18-24 h, measured here: SKBR3 viability, ATP luminescence, at 10 µM. (In general: Bead proximity is the source of the signal in Alpha formats.)
Test [2] concerns the target Receptor tyrosine-protein kinase erbB-2 (Homo sapiens) (UniProt P04626). Described as above. Conditions: 18-24 h, at 10 µM, stronger effect = lower value.
Test [3] can be described thus: reduced viability of SK-BR-3 breast cancer cells – cell-based, 24 h, human, pilot screen (AID 572;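 active = viability at or below 10% of carrier control in both of two separate runs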;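 also: compound exposure lasted between 18 and 24 h rather than exactly 24 h; 100% = carrier-treated control wells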). The note with it: SK-BR-3 viability, CellTiter-Glo luminescence, at 10 µM, stronger effect = lower value. A general note: Cellular ATP, detected with luciferase, serves as a proxy for viable cell number.
The nature of test [4]: HUVEC growth inhibition – cell-based, human, primary screen (AID 575;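 active = viability at or below 30% in both replicate assays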;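 also: 100% = median of untreated cell wells with 0.1% DMSO on each plate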). Conditions: HUVEC proliferation, CellTiter-Glo luminescence, 72 h; at 10 µM; stronger effect = lower value. The method, boiled down: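 System: primary human umbilical vein endothelial cells; Quantity: 1250 endothelial cells in each well; Buffer or medium: supplemented EBM, 2% fetal bovine serum; Doses: one dose, 10 µM final, 0.1% DMSO; Incubation: 72 h compound incubation; Technique: ATP-based CellTiter-Glo luminescent read; Evaluation: percent of median DMSO-control luminescence; Controls: vehicle and MePR control wells.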

Test [5] is described as follows: H69AR cell proliferation blockers – human, duplicate replicates, primary screen (AID 580;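 active = viability at or under a set limit in both replicates, limit being median viability minus 3 SD, cut at about 48% in these data, passing the limit was not always enough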;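 also: 100% = mean luminescence of untreated wells and 0% = no signal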). The note with it: H69AR lung tumor cells viability, ATP luminescence, 72 h; at 10 µM; stronger effect = lower value.
Test [6] is described as follows: MRP1 drug-resistance reversers in H69AR cells – cell-based, doxorubicin co-treatment, pilot screen (AID 601). The note with it: CellTiter-Glo, 72 h, at 10 µM; for differential viability (reversal): stronger effect = higher value.
Test [7] can be described thus: yeast transport mutant growth inhibition pilot in 384-well plates, post-Golgi transport modulator project (AID 636; in the data active = inhibition above about 31%). Conditions: absorbance 615 nm, about 18 h, stronger effect = higher value.
The nature of test [8]: growth suppression of yeast trafficking mutant, preliminary HTS, modulators of trafficking downstream of Golgi apparatus project, 1536-format plate, OD 615 nm (AID 637; in the data active = inhibition above about 30%). Conditions: yeast transport mutant growth, absorbance 615 nm, 18 h; stronger effect = higher value.
[9] abbreviates: H69AR cells + 2 uM doxorubicin, measured here: viability with 2 uM doxorubicin, stronger effect = lower value.
Where [10] appears, read: H69AR cells, compound alone cytotoxicity.

Calls of active or inactive are those of the source.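 The calls were made as follows, unless noted: active = viability loss from added drug above about 55%, and viability with drug at most 40%, in both replicates (limit read from the data, passing the limit was not always enough); inconclusive = both conditions met in only one replicate; inactive = neither replicate meets both conditions.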

Sequence of Receptor tyrosine-protein kinase erbB-2 (Homo sapiens) (P04626 whole entry, looked up): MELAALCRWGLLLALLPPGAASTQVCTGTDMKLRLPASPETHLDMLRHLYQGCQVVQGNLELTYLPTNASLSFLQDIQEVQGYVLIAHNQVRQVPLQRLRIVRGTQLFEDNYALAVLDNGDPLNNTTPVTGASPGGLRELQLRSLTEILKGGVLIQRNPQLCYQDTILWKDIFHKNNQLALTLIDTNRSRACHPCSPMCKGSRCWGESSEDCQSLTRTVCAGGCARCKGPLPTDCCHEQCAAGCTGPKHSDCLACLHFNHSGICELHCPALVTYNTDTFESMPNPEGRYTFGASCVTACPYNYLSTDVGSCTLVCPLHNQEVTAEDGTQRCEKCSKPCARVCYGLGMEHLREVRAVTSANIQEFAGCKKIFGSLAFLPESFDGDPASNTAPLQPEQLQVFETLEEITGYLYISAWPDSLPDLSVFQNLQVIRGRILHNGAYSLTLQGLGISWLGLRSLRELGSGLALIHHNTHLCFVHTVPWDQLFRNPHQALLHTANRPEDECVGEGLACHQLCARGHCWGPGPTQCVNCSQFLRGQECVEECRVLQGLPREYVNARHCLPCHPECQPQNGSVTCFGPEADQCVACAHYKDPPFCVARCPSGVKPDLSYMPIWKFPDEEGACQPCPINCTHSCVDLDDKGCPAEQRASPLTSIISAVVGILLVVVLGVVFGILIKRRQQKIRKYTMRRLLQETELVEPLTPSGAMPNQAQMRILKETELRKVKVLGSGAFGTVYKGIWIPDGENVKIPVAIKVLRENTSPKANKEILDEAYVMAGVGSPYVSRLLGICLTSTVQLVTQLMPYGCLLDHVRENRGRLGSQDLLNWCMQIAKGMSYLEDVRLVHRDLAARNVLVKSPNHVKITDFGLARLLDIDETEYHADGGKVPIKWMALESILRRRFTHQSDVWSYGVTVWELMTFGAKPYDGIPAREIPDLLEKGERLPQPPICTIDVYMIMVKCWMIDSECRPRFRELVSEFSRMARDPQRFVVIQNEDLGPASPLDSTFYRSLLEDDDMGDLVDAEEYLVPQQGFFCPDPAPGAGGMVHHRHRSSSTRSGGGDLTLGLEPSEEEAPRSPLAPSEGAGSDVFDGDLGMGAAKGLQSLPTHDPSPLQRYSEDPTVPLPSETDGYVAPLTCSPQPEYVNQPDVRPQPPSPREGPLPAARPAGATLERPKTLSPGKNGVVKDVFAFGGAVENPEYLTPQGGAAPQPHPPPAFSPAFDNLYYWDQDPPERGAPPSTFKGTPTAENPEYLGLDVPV

For the compound `CN(C(=O)c1ccno1)c1nnc(-c2cnccn2)s1`, the viability in test [1] was 107%; in test [3], 107% (inactive); in test [4], 108% (inactive); in test [5], 103% (inactive); in test [6] (setting [9]) it was 95.9%; in test [6] (setting [10]), 103%. Also, the Her2 level in test [2] was 102% (inactive). Besides, in test [6] (H69AR cells + 2 uM doxorubicin), the differential viability (reversal) is 6.98% (inactive). For the same compound, the inhibition in test [7] was -6.22% (inactive); in test [8], 1.83% (inactive).
Consider `CC(C)C1N=C2c3ccccc3N=C(SCc3cc(=O)n4ccccc4n3)N2C1=O` (stereo not given), for which the viability in test [1] is 89%; in test [3] it was 89% (inactive); in test [4] it was 97.6% (inactive); in test [5], 80.1% (inactive); in test [6] (setting [9]), 101%; in test [6] (setting [10]), 80.1%. Also, the Her2 level in test [2] was 135% (inactive). For the same compound, in test [6] (H69AR cells + 2 uM doxorubicin), the differential viability (reversal) was -20.5% (inactive). The inhibition was 2.24% (inactive) in test [7] and -3.67% (inactive) in test [8].
As for `Cc1noc(C)c1S(=O)(=O)N1CCC(C(=O)Nc2ccccn2)CC1`, the viability is 98% in test [1]; 98% (inactive) in test [3]; 105% (inactive) in test [4]; 89.5% (inactive) in test [5]; 83.3% in test [6] (setting [9]); 89.5% in test [6] (setting [10]). In addition, in test [2], the Her2 level was 81% (inactive). The differential viability (reversal) in test [6] (H69AR cells + 2 uM doxorubicin) is 6.2% (inactive). Moreover, the inhibition in test [7] is -2.11% (inactive); in test [8] it was 0.48% (inactive).
With `COc1cccc(OC)c1C(=O)N1CCN(S(=O)(=O)c2ccc(C)cc2)CC1`, the viability in test [1] was 103%; in test [3] it was 103% (inactive); in test [4], 87.2% (inactive); in test [5] it was 91.4% (inactive); in test [6] (setting [9]), 96.7%; in test [6] (setting [10]), 91.4%. Moreover, the Her2 level in test [2] is 108% (inactive). The differential viability (reversal) in test [6] (H69AR cells + 2 uM doxorubicin) is -5.23% (inactive). Besides, the inhibition in test [7] was -7.2% (inactive); in test [8], -3.28% (inactive).
Consider `CSc1nnc2c3ccccc3n(CCc3ccccc3)c2n1`, for which the viability is 90% in test [1]; 90% (inactive) in test [3]; 68.6% (inactive) in test [4]; 89.4% (inactive) in test [5]; 86.1% in test [6] (setting [9]); 89.4% in test [6] (setting [10]). Also, the Her2 level in test [2] is 100% (inactive). In test [6] (H69AR cells + 2 uM doxorubicin), the differential viability (reversal) was 3.33% (inactive). For the same compound, the inhibition in test [7] is -1.35% (inactive); in test [8] it was 46.2% (active).
Turning to `O=C(CCN1C(=O)c2ccccc2C1=O)OCN1C(=O)c2ccccc2C1=O`, the viability in test [1] was 95%; in test [3], 95% (inactive); in test [4], 97.7% (inactive); in test [5], 91.8% (inactive); in test [6] (setting [9]), 102%; in test [6] (setting [10]), 91.8%. In test [2], the Her2 level was 108% (inactive). In addition, the differential viability (reversal) in test [6] (H69AR cells + 2 uM doxorubicin) was -10.6% (inactive). Further, the inhibition is 6.8% (inactive) in test [7] and -3.17% (inactive) in test [8].
Take `Cc1nnc(SCC(=O)Nc2ccc(Br)cn2)[nH]c1=O`: the viability was 118% in test [1]; 118% (inactive) in test [3]; 98.7% (inactive) in test [4]; 98.3% (inactive) in test [5]; 93.6% in test [6] (setting [9]); 98.3% in test [6] (setting [10]). Also, the Her2 level in test [2] was 85% (inactive). Also, the differential viability (reversal) in test [6] (H69AR cells + 2 uM doxorubicin) is 4.71% (inactive). Also, the inhibition was 1.84% (inactive) in test [7] and 8.17% (inactive) in test [8].
Regarding `N#CC1(c2ccccc2)CCC(=NO)CC1` (stereo not given), the viability in test [1] is 106%; in test [3] it was 106% (inactive); in test [4], 90.2% (inactive); in test [5] it was 98.1% (inactive); in test [6] (setting [9]), 96.8%; in test [6] (setting [10]), 98.1%. The Her2 level in test [2] is 91.5% (inactive). Also, the differential viability (reversal) in test [6] (H69AR cells + 2 uM doxorubicin) was 1.23% (inactive). Besides, the inhibition in test [7] is -3.7% (inactive); in test [8], -2.06% (inactive).
On to `CCOC(=O)C1=C(O)C(=O)N(c2ccc(S(N)(=O)=O)cc2)C1c1ccccc1` (stereo not given), for which the viability in test [1] is 97.5%; in test [3], 97.5% (inactive); in test [4], 96.7% (inactive); in test [5], 96.7% (inactive); in test [6] (setting [9]) it was 95.2%; in test [6] (setting [10]), 96.7%. The Her2 level in test [2] is 110% (inactive). Besides, the differential viability (reversal) in test [6] (H69AR cells + 2 uM doxorubicin) was 1.46% (inactive). For the same compound, the inhibition was -6.53% (inactive) in test [7] and -6.23% (inactive) in test [8].
As for `Cc1ccc(NC(=O)C2CCCN(S(=O)(=O)c3cnc[nH]3)C2)cc1C` (stereo not given), the viability in test [1] is 95%; in test [3] it was 95% (inactive); in test [4], 102% (inactive); in test [5], 100% (inactive); in test [6] (setting [9]), 94.6%; in test [6] (setting [10]), 100%. In addition, the Her2 level in test [2] is 110% (inactive). Also, the differential viability (reversal) in test [6] (H69AR cells + 2 uM doxorubicin) was 5.56% (inactive). Besides, the figures for the inhibition in test [7] and in test [8] were -5.6% (inactive) and -2.3% (inactive), respectively.
On to `CS(=O)(=O)Nc1ccc(C(=O)NCc2ccco2)cc1`, for which the viability in test [1] was 88.5%; in test [3] it was 88.5% (inactive); in test [4] it was 104% (inactive); in test [5] it was 103% (inactive); in test [6] (setting [9]) it was 101%; in test [6] (setting [10]) it was 103%. In test [2], the Her2 level is 106% (inactive). In test [6] (H69AR cells + 2 uM doxorubicin), the differential viability (reversal) was 2.3% (inactive). In addition, the inhibition in test [7] is -1.05% (inactive); in test [8], -5.16% (inactive).
Regarding `CCOc1ccc(C2CC(c3cccc(C)c3)n3ncnc3N2)cc1` (stereo not given), the viability in test [1] was 101%; in test [3] it was 101% (inactive); in test [4], 94% (inactive); in test [5], 111% (inactive); in test [6] (setting [9]), 93.1%; in test [6] (setting [10]), 111%. Further, in test [2], the Her2 level is 100% (inactive). In test [6] (H69AR cells + 2 uM doxorubicin), the differential viability (reversal) is 18% (inactive). The inhibition in test [7] was 1.41% (inactive); in test [8], -3% (inactive).
`Cc1ccc(S(=O)(=O)C2(C(=O)NC3CCCC3)CC2)cc1`: the viability in test [1] was 148%; in test [3] it was 148% (inactive); in test [4] it was 104% (inactive); in test [5] it was 97.1% (inactive); in test [6] (setting [9]), 87.8%; in test [6] (setting [10]), 97.1%. Further, in test [2], the Her2 level is 87.5% (inactive). Also, the differential viability (reversal) in test [6] (H69AR cells + 2 uM doxorubicin) is 9.32% (inactive). Moreover, the inhibition is -2.34% (inactive) in test [7] and -2.22% (inactive) in test [8].
On to `Cc1nnc(SCC(=O)N2CCN(S(=O)(=O)c3ccccc3)CC2)[nH]c1=O`, for which the viability in test [1] was 109%; in test [3] it was 109% (inactive); in test [4], 109% (inactive); in test [5], 107% (inactive); in test [6] (setting [9]), 91.2%; in test [6] (setting [10]) it was 107%. Moreover, the Her2 level in test [2] is 98.5% (inactive). In addition, in test [6] (H69AR cells + 2 uM doxorubicin), the differential viability (reversal) is 15.5% (inactive). Also, the inhibition is -6.67% (inactive) in test [7] and -2.9% (inactive) in test [8].
In the case of `Cc1c(C(=O)N2CCCC2)sc(NC(=O)c2cccs2)c1C#N`, the viability in test [1] was 106%; in test [3] it was 106% (inactive); in test [4], 98.1% (inactive); in test [5] it was 89.9% (inactive); in test [6] (setting [9]), 90.2%; in test [6] (setting [10]), 89.9%. Also, in test [2], the Her2 level was 91.5% (inactive). Further, the differential viability (reversal) in test [6] (H69AR cells + 2 uM doxorubicin) is -0.35% (inactive). The inhibition in test [7] is -3.6% (inactive); in test [8], -5.81% (inactive).
On to `O=S(=O)(NCCSc1ccccc1)c1cccs1`, for which the viability in test [1] was 95%; in test [3] it was 95% (inactive); in test [4] it was 102% (inactive); in test [5], 86.4% (inactive); in test [6] (setting [9]), 74.6%; in test [6] (setting [10]), 86.4%. The Her2 level in test [2] is 86% (inactive). In addition, in test [6] (H69AR cells + 2 uM doxorubicin), the differential viability (reversal) was 11.9% (inactive). Moreover, the inhibition in test [7] was -6.49% (inactive); in test [8] it was -5.5% (inactive).

Usually viability stands for a read-out of living cells in per cent, often relative to untreated cells. The term inhibition denotes the relative decrease from the control value, in per cent.
